The assay deals with HEK293. In words: Inhibition of Wnt/beta-catenin (unknown origin) signaling pathway expressed in HEK293 cells assessed as inhibition of TCF4 transcriptional activity at 5 to 40 uM after 24 hrs by TOPflash reporter gene assay. Format: cell-based. The following applies: Homo sapiens. The essentials: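 HEK293 cells seeded at 1.5 × 10^4 per well and cotransfected (Lipofectamine 2000) with TOPflash luciferase reporter 0.1 μg, Renilla 0.005 μg for normalization, pcDNA β-catenin 0.02 μg and TCF4 expression vector 0.004 μg to activate Wnt; 24 h later treated with compound or solvent for 24 h; dual luciferase read-out, Renilla-normalized, relative to vehicle; triplicate.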
(In a reporter assay the amount or activity of a reporter protein is the signal.)

Active and inactive are the calls of the source. No cut-off for these calls is given here.

For the molecule `O=C/C=C/c1ccccc1`, the inhibition result was “Active”.

These data come from ChEMBL document CHEMBL2406979, “Antitumor activity of 2-hydroxycinnamaldehyde for human colon cancer cells through suppression of β-catenin signaling” (J Nat Prod, 2013).
